sdo1 growth – compounds rescuing growth of sdo1-depleted yeast, bone marrow failure model; S. cerevisiae sdo1-depleted JHY4D growth rescue, OD600 30 h; stronger effect = higher value; pdr5 snq2 efflux-pump mutant strain; z-score at 10 µM; hit rate 0.21% among 140,000;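 active = z-score above 3 at both the 24 hr and the 30 hr optical density reads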;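 note: z-score against mean and SD of all compound wells on the same plate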
RAM inhibit – blocks the yeast RAM network. inhibition, % at 50 µM. AID 868. hit rate 1.8% among 190,000. S. cerevisiae dse1pr::URA3 reporter, 5-FOA growth OD615, 2 d; analog-sensitive cbk1-as2 kinase mutant strain;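 active = inhibition above a set limit, 3 SD over mean compound inhibition, cut at about 8.4% in these data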;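 note: 0% = DMSO-only wells with no growth and 100% = 10 µM 1-NA-PP1 full growth; inhibition rescues growth on 5-FOA so higher OD means more RAM inhibition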
Measles CPE – protection of cells from measles virus; Measles virus-infected cells, CPE protection, absorbance; protection (pct of control), % at 4 µM; hit rate 1.5% among 140,000; AID 841; in the data active = protection mostly above about 24%, no sharp cut-off; inactive = mostly below about 26%
Yeast lifespan up – extends the lifespan of yeast | inhibition of the nicotinamide effect, % at 10 µM | hit rate 0.68% among 130,000 | S. cerevisiae growth with nicotinamide, OD615; deaD strain in restrictive glucose medium;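 active = inhibition above a set limit, placed 3 SD over the median of all compounds, cut at about 26% in these data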;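 note: 0% = nicotinamide-treated wells and 100% = cells grown without nicotinamide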
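System: Modified budding yeast, DeaD strain | Buffer or medium: Restrictive glucose medium | Also added: 1.5 mM nicotinamide | Doses: 10 µM single point, 0.25% DMSO | Schedule: 48 h compound exposure at 30 °C, humidified | Detection: Absorbance at 615 nm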
BB579 growth dn – yeast BB579 growth reduction in restrictive medium; hit rate 0.51% among 140,000; S. cerevisiae BB579 growth, OD615, 48 h; inhibition, % at 10 µM; AID 804;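 active = inhibition above a set limit, 3 SD over the mean compound inhibition, cut at about 44% in these data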
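Assay system: S. cerevisiae DeaD strain BB579 yeast. Medium: CSMM-D restrictive synthetic medium containing dextrose (glucose). Times: 4 h cell preincubation, 48 h compound exposure, 30 °C humidified. Signal: OD615 turbidity measurement. Benchmarks: positive control amphotericin B 10 µg/mL.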
An asterisk follows results filed as active. Compounds with a hit are over-represented: about 3.8% of the library has one in this group of screens.

`COc1ccccc1N1CCN(C2CCN(C(=O)c3cccc(F)c3)CC2)CC1` gave sdo1 growth 0.04, RAM inhibit 1.2, Measles CPE 4.9, Yeast lifespan up -0.6 and BB579 growth dn -32.0.
Screening O=C(OCc1cnc(Cl)s1)c1ccccc1Cl returned sdo1 growth -0.92, RAM inhibit 2.8, Measles CPE 8.6, Yeast lifespan up -8.1 and BB579 growth dn -35.8.
c1ccc(C2=NNC(=NCc3ccc4c(c3)OCO4)SC2)cc1 was read as sdo1 growth -0.05, RAM inhibit 9.0*, Measles CPE 4.9, Yeast lifespan up -2.6 and BB579 growth dn -31.1.
`CC(C)(C)C(=O)Cn1c(=N)n(Cc2ccccc2)c2ccccc21` gave sdo1 growth -2.65, RAM inhibit 1.2, Measles CPE 11.2, Yeast lifespan up 32.0* and BB579 growth dn -22.1.
Screening COc1ccc(Cl)cc1CSc1n[nH]c(C)n1 returned sdo1 growth -1.09, RAM inhibit 0.7, Measles CPE 27.0*, Yeast lifespan up -10.9 and BB579 growth dn -18.5.
`COc1cc(/C=N/NC(=O)c2ccncc2)ccc1OC(=O)c1ccccc1Cl` gave RAM inhibit 1.1.
Cc1nn(Cc2c(Cl)cccc2Cl)c(C)c1NC(=O)c1cc(C(C)C)on1 was read as sdo1 growth -2.08, RAM inhibit 4.5, Measles CPE 51.7*, Yeast lifespan up -2.6 and BB579 growth dn -89.7.
`Cc1cc(C)cc(NC(=O)CSc2nc3c(c(=O)[nH]2)CN(Cc2ccc(F)cc2)CC3)c1` gave sdo1 growth 0.65, RAM inhibit 0.1, Measles CPE 10.2, Yeast lifespan up 8.0 and BB579 growth dn -18.5.
COc1ccc(CNC(=O)CN(C(=O)CCC(=O)Nc2ccccn2)c2cccc(C)c2)cc1 was read as RAM inhibit 10.2*.
CCOC(=O)N1CCC(NC(=O)C2CCCN(c3nc4ccccc4o3)C2)CC1 (centres undefined) was read as sdo1 growth 1.69, RAM inhibit -0.9, Measles CPE 2.8, Yeast lifespan up -8.8 and BB579 growth dn -21.9.
Cc1nc(N/N=C/c2ccccn2)sc1C was read as sdo1 growth -1.98, RAM inhibit 0.3, Measles CPE 1.2, Yeast lifespan up -2.8 and BB579 growth dn 43.6*.
`C=CCn1c(SCC(=O)c2cc(C)n(C(C)COC)c2C)nc2sc(C)c(C)c2c1=O` (centres undefined) gave sdo1 growth 0.08, RAM inhibit 7.8, Measles CPE 7.1, Yeast lifespan up -3.2 and BB579 growth dn -43.5.
`CC(C)N1C(=O)/C(=C\c2nc3ccccc3c(=O)[nH]2)c2ccccc21` gave sdo1 growth -1.2, RAM inhibit 3.9, Measles CPE 11.7, Yeast lifespan up 0.1 and BB579 growth dn -82.3.
O=C(OCn1ncc(Br)c(Br)c1=O)c1ccc(F)cc1 was read as sdo1 growth -2.75, RAM inhibit -0.7, Measles CPE 0.5, Yeast lifespan up -11.4 and BB579 growth dn 91.2*.
For CC(C)C(=O)Nc1ccc(C(=O)N2CCCCCC2)cc1 the results were sdo1 growth 0.16, RAM inhibit -0.2, Measles CPE 39.0*, Yeast lifespan up -2.0 and BB579 growth dn -43.1.
`COc1ccc(-c2cnnn2-c2ccc(NC(=O)c3ccc(S(=O)(=O)N4CCCCC4)cc3)cc2)cc1` gave sdo1 growth 1.01, RAM inhibit 9.8*, Measles CPE 2.5, Yeast lifespan up -4.7 and BB579 growth dn -37.0.
O=C(NC(Cc1c[nH]c2ccccc12)C(=O)Nc1ccc(OC(F)(F)F)cc1)c1cccs1 (centres undefined) was read as sdo1 growth -1.87, RAM inhibit 6.7, Measles CPE 52.1*, Yeast lifespan up 9.8 and BB579 growth dn 3.8.
CN(C)S(=O)(=O)c1cc(C(=O)NCCCn2ccc3ccccc32)ccc1Cl was read as sdo1 growth -1.43, RAM inhibit 9.3*, Measles CPE 8.3, Yeast lifespan up 8.4 and BB579 growth dn -52.8.
`CC(C)(C)NC(=O)C(c1cccs1)N(Cc1ccc(F)cc1)C(=O)c1csnn1` (centres undefined) gave RAM inhibit 2.1.
Screening Cc1n[nH]c(C)c1CCN(C)Cc1cn(C)nc1-c1ccccc1F returned RAM inhibit 1.2.
For Nn1c(SCc2ccccn2)nncc1=O the results were RAM inhibit 0.1.
`S=C(Nc1ccccc1)Nc1nc2ccccc2n1CCOc1ccccc1` gave sdo1 growth 0.27, RAM inhibit 3.7, Measles CPE 25.9*, Yeast lifespan up -9.3 and BB579 growth dn 13.5.
For Cc1ccc(OCC(=O)N2c3ccccc3CC2C)c([N+](=O)[O-])n1 (centres undefined) the results were RAM inhibit 0.6.
For CC(=O)NC(Cc1ccc(F)cc1)C(=O)NC1CCN(c2ncccc2[N+](=O)[O-])CC1 (centres undefined) the results were RAM inhibit 7.2.
`COc1cc(/C=N\NC(=O)c2sc(N)nc2C)cc(OC)c1OC` gave sdo1 growth 0.77, RAM inhibit -0.6, Measles CPE 7.6, Yeast lifespan up -7.0 and BB579 growth dn -18.7.
`O=C(COC(=O)c1ccc(CNS(=O)(=O)c2ccc(F)c(Cl)c2)cc1)NCC1CCCCC1` gave sdo1 growth -0.56, RAM inhibit 9.0*, Measles CPE 6.3, Yeast lifespan up 5.0 and BB579 growth dn -40.3.
O=C(NCCC1=CCCCC1)C1CCN(S(=O)(=O)c2cccc3nsnc23)CC1 was read as sdo1 growth -1.05, RAM inhibit 3.5, Measles CPE 7.4 and BB579 growth dn -31.1.
Screening Cc1ccc(NC(=O)c2ccc(CSc3nnc(-c4ccncc4)n3C)cc2)c(C)c1 returned sdo1 growth 0.35, RAM inhibit 3.8, Measles CPE 99.9*, Yeast lifespan up -5.6 and BB579 growth dn -7.0.
Screening CC(=O)O[C@]1(C(C)=O)CC[C@H]2[C@@H]3C=C(Cl)C4=CC(=O)CC[C@]4(C)[C@H]3CC[C@@]21C returned sdo1 growth -0.19, RAM inhibit 8.8*, Measles CPE 7.7, Yeast lifespan up 2.3 and BB579 growth dn -18.4.
`O=C(NCc1ccccc1)c1cccc(COc2ccc(Cl)cc2)c1` gave sdo1 growth -0.65, RAM inhibit 4.5, Measles CPE 7.2, Yeast lifespan up -12.3 and BB579 growth dn 6.5.
COc1ccccc1N/C(N)=N/c1nc(CSc2nc3ccccc3s2)cc(=O)[nH]1 was read as sdo1 growth -0.23, RAM inhibit 3.3, Measles CPE 2.2, Yeast lifespan up 0.7 and BB579 growth dn -20.1.
Screening CN(C)c1ccc(/C=N/NC(=O)C2COc3ccccc3O2)o1 (centres undefined) returned sdo1 growth 0.05, RAM inhibit 0.4, Measles CPE 17.5*, Yeast lifespan up -5.5 and BB579 growth dn -36.4.
For CN1CCN(c2nc3c(c(=O)[nH]c(=O)n3C)n2CC(N)=O)CC1 the results were sdo1 growth -0.41, RAM inhibit -0.1, Measles CPE 28.6*, Yeast lifespan up -3.7 and BB579 growth dn -18.0.
`CCOc1nc(-c2ccccc2)ccc1-c1noc(-c2ccco2)n1` gave sdo1 growth -1.19, RAM inhibit 4.7, Measles CPE 11.2, Yeast lifespan up -6.2 and BB579 growth dn -30.9.
